Source: ChEMBL document CHEMBL3244365, “Synthesis of potential hypolipidemic agents. Reaction of substituted phenyl 2,3-epoxypropyl ethers with adenine, uracil, and thymine” (J Med Chem, 1978)
Activity calls are given as the source filed them. The rule behind the calls is not given here.

What was measured:
[1] = tested on: Rattus norvegicus; experiment: Hypolipidemic activity in Sprague-Dawley rat assessed as decrease in serum cholesterol at 10 mg/kg/day, po after 22 to 24 hrs by Liebermann-Burchard reaction (reference value: 100 +/- 8%); assay type: functional
How it was run: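 Male Sprague-Dawley rats were kept on rodent chow with water ad libitum. Compounds were suspended and homogenized in 1% CMC-water and given by oral intubation once daily at 11:00 a.m., with doses based on weekly body weights. Tail-vein blood was taken 22-24 h after dosing into nonheparinized microcapillary tubes and centrifuged 3 min. Serum cholesterol (mg %) was measured on duplicate 30-μl non-hemolyzed samples by a modified Liebermann-Burchard reaction.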

[2] = tested on: Liver microsome; experiment: Hypolipidemic activity in rat liver microsomes assessed as inhibition of incorporation of [1,3-14C]glycerol 3-phosphate ino neutral lipid at 0.5 to 5 mM; assay type: functional
How it was run: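 Rat liver microsomes were incubated with sn-[1,3-14C]glycerol 3-phosphate in the presence of ATP, palmitate, CoA and Mg2+. Label incorporated into neutral lipid (diglyceride + triglyceride) was measured, and phosphatidic acid accumulation was also followed.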

[3] = organism: Rattus norvegicus; experiment: Inhibition of rat phosphatidate phosphohydrolase in liver microsomes assessed as reduction in enzyme activity at 2 mmol
[4] = tested on: Rattus norvegicus; experiment: Hypolipidemic activity in Sprague-Dawley rat assessed as decrease in serum triglyceride at 10 mg/kg, po qd for 1 week (reference value: 100 +/- 5.3%); assay type: functional; conditions: 168 h
[5] = tested on: Rattus norvegicus; experiment: Hypolipidemic activity in Sprague-Dawley rat assessed as decrease in serum triglyceride at 50 mg/kg, po qd for 1 week (reference value: 100 +/- 5.3%); assay type: functional; conditions: 168 h
[6] = tested on: Rattus norvegicus; experiment: Hypolipidemic activity in Sprague-Dawley rat assessed as decrease in serum triglyceride at 100 mg/kg, po qd for 1 week (reference value: 100 +/- 5.3%); assay type: functional; conditions: 168 h
[7] = tested on: Rattus norvegicus; experiment: Hypolipidemic activity in Sprague-Dawley rat assessed as decrease in liver triglyceride at 10 mg/kg, po qd for 1 week (reference value: 100 +/- 8.4%); assay type: functional; conditions: 168 h
[8] = tested on: Rattus norvegicus; experiment: Toxicity in Sprague-Dawley rat assessed as change in body weight at 10 to 100 mg/kg, po; assay type: organism-based; parameters: dose 10-100 mg/kg, route oral; conditions: in vivo
How it was run: (§1)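 Male Sprague-Dawley rats received 10-100 mg/kg orally once daily for 7 days as a 1% CMC-water suspension. Body weight gain, food intake and deaths were monitored.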

[9] = tested on: Rattus norvegicus; experiment: Toxicity in Sprague-Dawley rat assessed as change in food intake at 10 to 100 mg/kg, po; assay type: organism-based; parameters: dose 10-100 mg/kg, route oral; conditions: in vivo; how it was run: as §1
[10] = tested on: Rattus norvegicus; experiment: Hypolipidemic activity in Sprague-Dawley rat assessed as liver triglyceride level at 100 mg/kg, po qd for 1 week (reference value: 100 +/- 8.4%); conditions: 168 h
[11] = tested on: Rattus norvegicus; experiment: Hypolipidemic activity in Sprague-Dawley rat assessed as change in liver triglyceride at 50 mg/kg, po qd for 1 week (reference value: 100 +/- 8.4%); conditions: 168 h
[12] = tested on: Rattus norvegicus; experiment: Hypolipidemic activity in Sprague-Dawley rat assessed as incorporation of [1,3-14C]glycerol in liver phospholipid at 10 mg/kg, po qd for 1 week (reference value: 100 +/- 8.3%); conditions: 168 h
[13] = tested on: Rattus norvegicus; experiment: Hypolipidemic activity in Sprague-Dawley rat assessed as incorporation of [1,3-14C]glycerol in liver phospholipid at 100 mg/kg, po qd for 1 week (reference value: 100 +/- 8.3%); conditions: 168 h
[14] = tested on: Rattus norvegicus; experiment: Hypolipidemic activity in Sprague-Dawley rat assessed as inhibition of incorporation of [1,3-14C]glycerol in liver triglyceride at 10 mg/kg, po qd for 1 week (reference value: 100 +/- 8.4%); values are per cent of control; conditions: 168 h
[15] = tested on: Rattus norvegicus; experiment: Hypolipidemic activity in Sprague-Dawley rat assessed as inhibition of incorporation of [1,3-14C]glycerol in liver triglyceride at 50 mg/kg, po qd for 1 week (reference value: 100 +/- 8.4%); values are per cent of control; conditions: 168 h
[16] = tested on: Rattus norvegicus; experiment: Hypolipidemic activity in Sprague-Dawley rat assessed as inhibition of incorporation of [1,3-14C]glycerol in liver phospholipid at 50 mg/kg, po qd for 1 week (reference value: 100 +/- 8.3%); values are per cent of control; conditions: 168 h
[17] = tested on: Rattus norvegicus; experiment: Hypolipidemic activity in Sprague-Dawley rat assessed as inhibition of incorporation of [1,3-14C]glycerol in liver triglyceride at 100 mg/kg, po qd for 1 week (reference value: 100 +/- 8.4%); values are per cent of control; conditions: 168 h

In the case of Nc1ncnc2c1ncn2CC(O)COc1ccccc1Cl (stereo unspecified), the level, % of control at 10 mg/kg/day [1] is reported as 93%.

Molecule O=c1ccn(CC(O)COc2ccc(Cl)cc2)c(=O)[nH]1 (stereo unspecified) has a level, % of control at 10 mg/kg/day [1] of 102%.

Molecule Nc1ncnc2c1ncn2CC(O)COc1cccc(Cl)c1 (stereo unspecified) has a level, % of control at 10 mg/kg/day [1] of 97%.

COc1ccc(OCC(O)Cn2ccc(=O)[nH]c2=O)cc1 (stereo unspecified) showed a level, % of control at 10 mg/kg/day [1] of 93%.

Work on Cc1ccc(OCC(O)Cn2cc(C)c(=O)[nH]c2=O)cc1 (stereo unspecified) yielded a level, % of control at 10 mg/kg/day [1] of 99%.

Work on COc1ccc(OCC(O)Cn2cnc3c(N)ncnc32)cc1 (stereo unspecified) yielded a level, % of control at 10 mg/kg/day [1] of 93%.

For Nc1ncnc2c1ncn2CC(O)COc1ccc(C(=O)c2ccccc2)cc1 (stereo unspecified), the level, % of control at 10 mg/kg/day [1] was 118%.

For Nc1ncnc2c1ncn2CC(O)COc1ccc(Cl)cc1 (stereo unspecified), the level, % of control at 10 mg/kg/day [1] was 93%, the inhibition [2] was “Active” and the inhibition [3] was 50%. For the same molecule, the level, % of control at 10 mg/kg [4] was 73%, the level, % of control at 50 mg/kg [5] was 38.5% and the level, % of control at 100 mg/kg [6] was 40.3%. For the same molecule, the level, % of control at 10 mg/kg [7] was 57.6%, the Activity [8] was “Non-toxic” and the Activity [9] was “Non-toxic”. The level, % of control at 100 mg/kg [10] was 345%, the level, % of control at 50 mg/kg [11] was 252% and the level, % of control at 10 mg/kg [12] was 74.9%. The level, % of control at 100 mg/kg [13] was 36.7%, the level, % of control at 10 mg/kg [14] was 36.7% and the level, % of control at 50 mg/kg [15] was 29%. It also gave a level, % of control at 50 mg/kg [16] of 33.5% and a level, % of control at 100 mg/kg [17] of 31.8%.

For CC(C)(C)c1ccc(OCC(O)Cn2cnc3c(N)ncnc32)cc1 (stereo unspecified), the level, % of control at 10 mg/kg/day [1] was 110%.

Nc1ncnc2c1ncn2CC(O)CSc1ccc(Cl)cc1 (stereo unspecified) gave a level, % of control at 10 mg/kg/day [1] of 79%.

Work on Nc1ncnc2c1ncn2CC(O)COc1ccc(F)cc1 (stereo unspecified) yielded a level, % of control at 10 mg/kg/day [1] of 86%.

With Nc1ncnc2c1ncn2CC(O)COc1ccc(Br)cc1 (stereo unspecified) the level, % of control at 10 mg/kg/day [1] was 96%.

CC(=O)c1ccc(OCC(O)Cn2cnc3c(N)ncnc32)cc1 (stereo unspecified) gave a level, % of control at 10 mg/kg/day [1] of 99%.

With Cc1ccc(OCC(O)Cn2ccc(=O)[nH]c2=O)cc1 (stereo unspecified) the level, % of control at 10 mg/kg/day [1] was 89%.

Cc1cn(CC(O)COc2ccc(Cl)cc2)c(=O)[nH]c1=O (stereo unspecified) showed a level, % of control at 10 mg/kg/day [1] of 96%.
